In ChEMBL document CHEMBL4680346, “Novel arylcarbamate-N-acylhydrazones derivatives as promising BuChE inhibitors: Design, synthesis, molecular modeling and biological evaluation” (Bioorg Med Chem, 2021):

Columns and labels:
Cholinesterase [1] = molecular target: T1, Cholinesterase (Equus caballus, UniProt P81908); test: Inhibition of equine serum BuChE using butyrylthiocholine chloride as substrate preincubated for 15 mins followed by substrate addition and measured after 4 mins by Ellman's method; type: cell-free
T1 sequence (P81908 whole entry): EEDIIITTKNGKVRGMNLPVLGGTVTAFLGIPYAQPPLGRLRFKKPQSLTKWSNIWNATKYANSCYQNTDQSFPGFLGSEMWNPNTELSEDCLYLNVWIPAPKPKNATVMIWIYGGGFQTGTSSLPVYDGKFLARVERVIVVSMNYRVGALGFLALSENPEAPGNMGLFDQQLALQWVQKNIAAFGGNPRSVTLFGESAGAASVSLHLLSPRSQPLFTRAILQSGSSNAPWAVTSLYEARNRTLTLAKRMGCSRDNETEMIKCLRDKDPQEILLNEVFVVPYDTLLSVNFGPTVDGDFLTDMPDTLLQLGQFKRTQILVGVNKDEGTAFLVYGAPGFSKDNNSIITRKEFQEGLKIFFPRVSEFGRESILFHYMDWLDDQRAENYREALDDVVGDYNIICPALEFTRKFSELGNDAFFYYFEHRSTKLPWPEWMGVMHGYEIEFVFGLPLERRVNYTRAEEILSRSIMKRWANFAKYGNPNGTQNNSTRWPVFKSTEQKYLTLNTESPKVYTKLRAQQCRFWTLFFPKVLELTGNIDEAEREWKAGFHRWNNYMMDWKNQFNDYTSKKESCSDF

Cholinesterase [2] = molecular target: T1, Cholinesterase; test: Non-Competitive inhibition of equine serum BuChE using varying concentrations of butyrylthiocholine iodide as substrate by Lineweaver-burk plot analysis; type: cell-free
Summary of the method: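 Equine serum BuChE kinetics by the Ellman read-out with butyrylthiocholine at 0.025–2.0 mM. Run without inhibitor and with inhibitor at 0.5 and 1.0 µM. Reciprocal initial rate was plotted against reciprocal substrate concentration (Lineweaver-Burk) to assign the inhibition mode.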

[3] = molecular target: Acetylcholinesterase (Electrophorus electricus) (UniProt O42275); test: Inhibition of Electrophorus electricus AChE at 100 uM using acetylthiocholine iodide as substrate preincubated for 15 mins followed by substrate addition and measured after 4 mins by Ellman's method; settings: time 19.0 min
Chain of Acetylcholinesterase (Electrophorus electricus) (O42275 24-633 limits assumed): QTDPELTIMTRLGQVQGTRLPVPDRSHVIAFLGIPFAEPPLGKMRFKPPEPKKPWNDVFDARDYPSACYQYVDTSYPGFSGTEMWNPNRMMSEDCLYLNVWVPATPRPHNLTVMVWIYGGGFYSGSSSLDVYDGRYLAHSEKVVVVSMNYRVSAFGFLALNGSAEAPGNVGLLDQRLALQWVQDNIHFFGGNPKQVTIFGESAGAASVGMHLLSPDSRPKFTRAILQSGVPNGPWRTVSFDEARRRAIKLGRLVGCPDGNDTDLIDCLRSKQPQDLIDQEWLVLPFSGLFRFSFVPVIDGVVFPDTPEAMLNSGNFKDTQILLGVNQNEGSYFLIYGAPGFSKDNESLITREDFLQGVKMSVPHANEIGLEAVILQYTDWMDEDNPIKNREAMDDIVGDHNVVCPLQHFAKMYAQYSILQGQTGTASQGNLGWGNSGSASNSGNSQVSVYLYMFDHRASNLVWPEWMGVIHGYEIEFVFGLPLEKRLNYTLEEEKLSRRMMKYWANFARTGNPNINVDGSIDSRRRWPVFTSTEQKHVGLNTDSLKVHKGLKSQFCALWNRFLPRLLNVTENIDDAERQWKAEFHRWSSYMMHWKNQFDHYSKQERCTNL

[4] = molecular target: Cholinesterase (Equus caballus) (UniProt P81908); test: Inhibition of equine serum BuChE at 100 uM using butyrylthiocholine chloride as substrate preincubated for 15 mins followed by substrate addition and measured after 4 mins by Ellman's method; type: cell-free
Chain of Cholinesterase (Equus caballus) (P81908 whole entry): as the sequence (P81908 whole entry) above

[5] = molecular target: Cholinesterase (Equus caballus) (UniProt P81908); test: Inhibition of equine serum BuChE at 10 uM using butyrylthiocholine chloride as substrate preincubated for 15 mins followed by substrate addition and measured after 4 mins by Ellman's method; type: cell-free; settings: time 19.0 min
Acetylcholinesterase = Acetylcholinesterase (Electrophorus electricus, UniProt O42275); test: Inhibition of Electrophorus electricus AChE using acetylthiocholine iodide as substrate preincubated for 15 mins followed by substrate addition and measured after 4 mins by Ellman's method
Chain of Acetylcholinesterase (O42275 whole entry): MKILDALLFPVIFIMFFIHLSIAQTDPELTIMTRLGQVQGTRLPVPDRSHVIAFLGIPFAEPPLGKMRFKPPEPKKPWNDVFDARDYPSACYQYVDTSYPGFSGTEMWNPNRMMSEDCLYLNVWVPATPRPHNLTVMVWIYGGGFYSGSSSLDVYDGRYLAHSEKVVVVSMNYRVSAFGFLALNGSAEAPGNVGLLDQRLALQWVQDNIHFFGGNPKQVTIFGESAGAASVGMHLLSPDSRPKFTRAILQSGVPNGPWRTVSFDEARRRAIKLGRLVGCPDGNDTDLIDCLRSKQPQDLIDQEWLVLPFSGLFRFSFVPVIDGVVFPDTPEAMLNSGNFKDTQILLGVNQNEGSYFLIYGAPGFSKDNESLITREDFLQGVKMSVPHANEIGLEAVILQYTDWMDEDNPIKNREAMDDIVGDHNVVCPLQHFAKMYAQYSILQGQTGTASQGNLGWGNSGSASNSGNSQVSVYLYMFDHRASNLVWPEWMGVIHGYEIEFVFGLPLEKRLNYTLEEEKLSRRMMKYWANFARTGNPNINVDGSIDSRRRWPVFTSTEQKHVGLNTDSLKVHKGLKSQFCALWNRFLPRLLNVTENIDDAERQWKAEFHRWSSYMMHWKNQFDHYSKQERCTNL

| Structure (SMILES) | IC50 (Cholinesterase [1]) | Ki (Cholinesterase [2]) | inhibition [3] | inhibition [4] | inhibition [5] | IC50 (Acetylcholinesterase) |
| --- | --- | --- | --- | --- | --- | --- |
| COc1cc(C(=O)N/N=C/c2ccccc2OC(=O)N(C)C)ccc1O | 0.07 µM | 97 µM | 24.9% | 77.8% | 73% | > 100 µM |
| COc1cc(C(=O)N/N=C/c2ccc(OC(=O)N(C)C)c(OC)c2)ccc1O | 9.98 µM |  | 29.2% | 49.7% | 57.3% | > 100 µM |
| COc1ccc(C(=O)N/N=C/c2ccc(OC(=O)N(C)C)cc2)cc1OC | > 100 µM |  | 28.3% | 37.8% | 11.4% | > 100 µM |
| CN(C)C(=O)Oc1ccccc1/C=N/NC(=O)c1cccc(O)c1 | 0.56 µM |  | 18.2% | 82% | 74.9% | > 100 µM |
| COc1cc(/C=N/NC(=O)c2cccc(O)c2)ccc1OC(=O)N(C)C | 7.65 µM |  | 19.9% | 62.2% | 50.1% | > 100 µM |
| COc1cc(/C=N/NC(=O)c2ccc(O)cc2)ccc1OC(=O)N(C)C | 0.94 µM |  | 23.6% | 73.4% | 68.4% | > 100 µM |
| COc1ccc(C(=O)N/N=C/c2ccccc2OC(=O)N(C)C)cc1OC | 0.31 µM |  | 21.9% | 74% | 62.1% | > 100 µM |
| CN(C)C(=O)Oc1ccc(/C=N/NC(=O)c2ccc(O)cc2)cc1 | > 100 µM |  | 11.7% | 31% | 10.4% | > 100 µM |
| CN(C)C(=O)Oc1ccccc1/C=N/NC(=O)c1ccc(O)cc1 | 0.18 µM |  | 11.1% | 80.9% | 76.4% | > 100 µM |
| COc1ccc(C(=O)N/N=C/c2ccc(OC(=O)N(C)C)c(OC)c2)cc1OC | 2.07 µM |  | 24.7% | 78.5% | 74.8% | > 100 µM |
| CN(C)C(=O)Oc1ccc(/C=N/NC(=O)c2cccc(O)c2)cc1 | 29.3 µM |  | 9.65% | 75.2% | 42.1% | > 100 µM |
| COc1cc(C(=O)N/N=C/c2ccc(OC(=O)N(C)C)cc2)ccc1O | 21.9 µM |  | 20.1% | 63.9% | 44.6% | > 100 µM |
